Assay results from ChEMBL document CHEMBL1649157, “Intracellular activity of antibiotics against Staphylococcus aureus in a mouse peritonitis model” (Antimicrob Agents Chemother, 2009).
Values after ≈ are worked out from the molar mass of the structure shown. Active and inactive are the calls of the source. The calls are words filed in the database; no cut-off is given here.

Columns and labels:
Staphylococcus aureus [1] = assay: Bactericidal activity against Staphylococcus aureus E19977 assessed as log reduction in cfu at 0.5 mg/liter after 24 hrs by time-kill study; assay type: functional, organism-based
Procedure, shortened: (§1)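 In vitro kinetic model simulating antibiotic elimination without inoculum change. Exponential-phase E19977 was added at a final 10^6.3 CFU/ml. Starting drug concentration matched the human free peak, with the human half-life simulated. Samples were plated on 5% blood agar at 0, 2, 4, 6, 8, 12 and 24 h, with growth controls in each run. Results are shown as mean and range, n = 2.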

Staphylococcus aureus [2] = assay: Antibacterial activity against Staphylococcus aureus E19977 infected in NMRI mouse assessed as log reduction in bacterial cfu in peritoneum at 1 mg/kg, sc administered 2 hrs after infection measured after 4 hrs; assay type: functional, organism-based; set-up: dose 1 mg/kg
Procedure, shortened: (§2)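 Female NMRI mice (25–30 g) were infected i.p. with 0.5 ml of 10^7.7 CFU/ml in 5% mucin. […] Pooled washes were split into total, extracellular and intracellular fractions by 300 × g spin, lysostaphin, HBSS washes and water lysis. Counts were compared with untreated mice.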

Staphylococcus aureus [3] = assay: Bacteriostatic activity against Staphylococcus aureus E19977 assessed as log reduction in cfu at 0.5 mg/liter upto 8 hrs by time-kill study; assay type: functional, organism-based
Staphylococcus aureus [4] = assay: Antibacterial activity against Staphylococcus aureus E19977 by Etest; assay type: functional
[5] = Half life in human at 1000 mg, po; assay type: ADME, organism-based; settings: in vivo
Serum [6] = assay: Protein binding in human serum at 1000 mg, po; assay type: ADME, organism-based; settings: in vivo
Staphylococcus aureus [7] = assay: Bactericidal activity against Staphylococcus aureus E19977 assessed as log reduction in cfu at 2 mg/liter after 24 hrs by time-kill study; assay type: functional, organism-based; procedure, shortened: as §1
Staphylococcus aureus [8] = assay: Bactericidal activity against Staphylococcus aureus E19977 assessed as log reduction in cfu at 20 mg/liter after 24 hrs by time-kill study; assay type: functional, organism-based; procedure, shortened: as §1
[9] = Cmax in human at 1000 mg, po; assay type: ADME, organism-based; set-up: dose 1000 mg, route oral; settings: in vivo
Staphylococcus aureus [10] = assay: Bactericidal activity against Staphylococcus aureus E19977 assessed as log reduction in cfu at 9 mg/liter after 24 hrs by time-kill study; assay type: functional, organism-based; procedure, shortened: as §1
Staphylococcus aureus [11] = assay: Antibacterial activity against Staphylococcus aureus E19977 infected in NMRI mouse assessed as log reduction in extracellular bacterial cfu in peritoneum at 1 mg/kg, sc administered 2 hrs after infection measured after 4 hrs; assay type: functional, organism-based; set-up: dose 1 mg/kg; procedure, shortened: as §2
Staphylococcus aureus [12] = assay: Bactericidal activity against Staphylococcus aureus E19977 assessed as log reduction in cfu at 1.5 mg/liter after 24 hrs by time-kill study; assay type: functional, organism-based; procedure, shortened: as §1
Staphylococcus aureus [13] = assay: Antibacterial activity against Staphylococcus aureus E19977 infected in NMRI mouse assessed as log reduction in intracellular bacterial cfu in peritoneum at 1 mg/kg, sc administered 2 hrs after infection measured after 4 hrs; assay type: functional, organism-based; set-up: dose 1 mg/kg; procedure, shortened: as §2
Staphylococcus aureus [14] = assay: Antibacterial activity against Staphylococcus aureus E19977 infected in NMRI mouse assessed as log reduction in intracellular bacterial cfu in peritoneum at 200 mg/kg, sc administered 2 hrs after infection measured after 4 hrs; assay type: functional, organism-based; set-up: dose 200 mg/kg
Procedure, shortened: (§3)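 Dose–response in i.p.-infected NMRI mice (mucin adjuvant). Single doses of 200, 60, 30, 20 or 10 mg/kg were given 2 h after inoculation, with 4–16 mice per group. Peritoneal wash was sampled 4 h later and split by lysostaphin/centrifugation into total, extra- and intracellular counts, then expressed as Δlog10 CFU/ml against log dose. Vehicle controls were plotted as 0.3 mg/kg. Hill fit (variable slope); static dose interpolated.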

Staphylococcus aureus [15] = assay: Antibacterial activity against Staphylococcus aureus E19977 infected in NMRI mouse assessed as log reduction in extracellular bacterial cfu in peritoneum at 200 mg/kg, sc administered 2 hrs after infection measured after 4 hrs; assay type: functional, organism-based; set-up: dose 200 mg/kg; procedure, shortened: as §3
Staphylococcus aureus [16] = assay: Bactericidal activity against Staphylococcus aureus E19977 assessed as log reduction in cfu at 1.5 mg/liter upto 24 hrs by time-kill study; assay type: functional
Procedure, shortened: (§4)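 Clinical bacteremia isolate (penicillin-resistant, methicillin-susceptible). Exponential-phase bacteria were placed in an in vitro kinetic model that simulates drug elimination without changing the inoculum. The starting drug level matched the human free peak serum concentration after a single dose, with simulated human elimination half-life. Samples were taken at 0, 2, 4, 6, 8, 12 and 24 h, with growth controls in each run.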

Staphylococcus aureus [17] = assay: Bactericidal activity against Staphylococcus aureus E19977 assessed as log reduction in cfu at 20 mg/liter upto 24 hrs by time-kill study; assay type: functional
Procedure, shortened: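 In vitro kinetic model: exponential-phase bacteria at a final 10^6.3 CFU/ml were exposed to a starting concentration set to the human free peak level. Elimination followed the simulated human half-life. Samples were taken at 0, 2, 4, 6, 8, 12 and 24 h and counted on 5% blood agar (detection limit 25 CFU/ml). Growth controls were included; n = 2.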

Staphylococcus aureus [18] = assay: Antibacterial activity against Staphylococcus aureus E19977 infected in NMRI mouse assessed as log reduction in bacterial cfu in peritoneum at 200 mg/kg, sc administered 2 hrs after infection measured after 4 hrs; assay type: functional, organism-based; set-up: dose 200 mg/kg; procedure, shortened: as §3
Staphylococcus aureus [19] = assay: Bactericidal activity against Staphylococcus aureus E19977 assessed as log reduction in cfu at 2 mg/liter after 12 hrs by time-kill study; assay type: functional; procedure, shortened: as §4
[20] = Cmax in human at 1000 mg, im; assay type: ADME, organism-based; set-up: dose 1000 mg, route […]; settings: in vivo
[21] = Half life in human at 1000 mg, im; assay type: ADME, organism-based; settings: in vivo
Serum [22] = assay: Protein binding in human serum at 1000 mg, im; assay type: ADME, cell-free
Staphylococcus aureus [23] = assay: Bactericidal activity against Staphylococcus aureus E19977 assessed as log reduction in cfu at 2 mg/liter upto 24 hrs by time-kill study; assay type: functional; procedure, shortened: as §4

CC[C@H]1OC(=O)[C@H](C)[C@@H](O[C@H]2C[C@@](C)(OC)[C@@H](O)[C@H](C)O2)[C@H](C)[C@@H](O[C@@H]2O[C@H](C)C[C@H](N(C)C)[C@H]2O)[C@](C)(O)C[C@@H](C)CN(C)[C@H](C)[C@@H](O)[C@]1(C)O [AZITHROMYCIN]
Activity (Staphylococcus aureus [1]): inactive | Activity (Staphylococcus aureus [2]): inactive | Activity (Staphylococcus aureus [3]): Active | MIC (Staphylococcus aureus [4]): 0.5 µg/mL (≈ 0.668 µM) | half-life [5]: 600 min | Activity (Serum [6]): 50% | Activity (Staphylococcus aureus [7]): inactive | Activity (Staphylococcus aureus [8]): inactive | Cmax [9]: 1000 ng/mL | Activity (Staphylococcus aureus [10]): inactive | Activity (Staphylococcus aureus [11]): inactive | Activity (Staphylococcus aureus [12]): inactive | Activity (Staphylococcus aureus [13]): inactive

CO/N=C(\C(=O)N[C@@H]1C(=O)N2C(C(=O)O)=C(COC(N)=O)CS[C@H]12)c1ccco1 [CEFUROXIME]
Activity (Staphylococcus aureus [1]): inactive | Activity (Staphylococcus aureus [14]): inactive | Activity (Staphylococcus aureus [15]): Active | FC (Staphylococcus aureus [16]): 2 | FC (Staphylococcus aureus [17]): >2 | MIC (Staphylococcus aureus [4]): 2 µg/mL (≈ 4.71 µM) | Activity (Staphylococcus aureus [7]): inactive | Activity (Staphylococcus aureus [18]): Active | FC (Staphylococcus aureus [19]): 2 | Cmax [20]: 26000 ng/mL | Activity (Staphylococcus aureus [8]): inactive | Activity (Staphylococcus aureus [10]): inactive | Activity (Staphylococcus aureus [12]): inactive | half-life [21]: 90 min | Activity (Serum [22]): 30% | FC (Staphylococcus aureus [23]): 2
